Source: PubChem
Shown are actives, neighbours in structure and some others; about 9.2% of the full set was active somewhere.
HCT116 PTEN-null: suppresses growth of cells with PTEN deletion. HCT116 PTEN-null viability, CellTiter-Glo, 60 h; active compounds read low. viability, % at 10 µM. 140,000 compounds, 1.2% hits. AID 827;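 active = viability at or below a set limit, 4 SD under the median of all tested compounds, cut at about 3.7% in these data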;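 also: PTEN knockout HCT116 line with beta catenin targeted HCT116 as companion control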
HCT116 bCat-KO: beta-catenin-lacking colon tumor cell growth suppression; 140,000 compounds, 1.5% hits; AID 818; viability, % at 10 µM; HCT116 beta-catenin knockout viability, CellTiter-Glo, 60 h; active compounds read low;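 active = viability at or under a set limit, the compound median less 4 SD, cut at about 6% in these data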;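 also: 0% = Hyamine 1622 control at 20 µM and 100% = untreated cell control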
Autophagy HCS: modulators of autophagy | MEF GFP-LC3 puncta imaging; test concentration mostly 10 µM | calls only at 10 µM (by protocol) | 190,000 compounds, 0.98% hits | AID 463193;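 active = percentage of spot-positive cells more than 3 SD above its plate mean, without a fluorescence outlier flag or 80% toxicity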;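 also: spot-positive cell cutoff set from DMSO-treated cells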
Lmaj promast: Leishmania major promastigote growth inhibition. 200,000 compounds, 9% hits. Leishmania major promastigotes, resazurin fluorescence viability. AID 1063. inhibition, % at 10 µM; in the data active = inhibition above about 50%;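 also: promastigotes grown with compound for 44 hours at 28 °C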
Dynein transport: blocks dynein driven cargo transport along microtubules. 3617.4 mouse cells, GR-EGFP nuclear translocation imaging; test concentration mostly 20 µM; stimulated with dexamethasone, 1 µM; active compounds read low. z-score, hits read low. 220,000 compounds, 0.47% hits;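 active = plate z-score of nuclear minus cytoplasmic receptor signal below a set negative limit, without overly bright fluorescence or cell loss, cut at about -3.5 in these data, passing the limit was not always enough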;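 also: z-score of nuclear minus cytoplasmic ring GR-EGFP intensity difference per well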
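Buffer or medium: tetracycline-free induction medium containing charcoal-stripped FBS / Reagent: dexamethasone agonist, 1.0 µM final, for 30 min / Technique: automated 10x imaging of fixed Hoechst-stained cells / Times: induction 48 h, compound 1 h, agonist 30 min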
* marks the source's active call; other numbers are inactive results; i = inactive; · = no result shown; + = active, no number.

SMILES	HCT116 PTEN-null	HCT116 bCat-KO	Autophagy HCS	Lmaj promast	Dynein transport
COC(=O)Cn1c(=NC(=O)c2ccc(S(=O)(=O)N3CCc4ccccc4C3)cc2)sc2cc(OC)ccc21	86.9	85.3	i	87.5*	-2.71
Cc1cccc(N2CCN(c3cccc(C)c3)C2c2cccnc2)c1	78.1	80.5	i	99.2*	-0.0493
O=C(NC(=S)Nc1ccccc1N1CCCC1)c1ccccc1[N+](=O)[O-]	73.4	74.1	i	12.2	0.497
CCN(CC)S(=O)(=O)c1ccc2c(c1)nc(CCC(=O)OCC(=O)Nc1cc(OC)cc(OC)c1)n2C	104.2	97.2	i	63.7*	-0.135
C[C@H](NC(=O)[C@@H]1CCC(=O)N1Cc1ccco1)c1ccccc1	·	·	i	-5.0	0.111
O=C(Nc1cc([N+](=O)[O-])ccc1Cl)C(Sc1ccccc1)c1ccccc1 (centres undefined)	70.9	82.4	i	96.1*	2.08
CC(C)CCCC(C)NS(=O)(=O)Cc1ccccc1 (centres undefined)	90.8	96.0	i	15.2	-0.279
CC(C)Cc1nc2oc3c(N4CCN(CCO)CC4)ncnc3c2c2c1CCCC2	51.9	36.9	i	51.7*	-0.0111
COc1cc2nc3occc3c(OC)c2cc1OC	102.1	99.2	i	3.9	0.212
C/C(=N\Nc1nc2c(s1)CCCC2)c1ccccc1	77.4	74.3	i	51.7*	-1.17
COc1ccc2cc3cc(C(=O)Nc4ccc5c(c4)OCCO5)oc3nc2c1	81.2	85.6	i	99.7*	-0.407
O=[N+]([O-])c1cc(C(F)(F)F)ccc1NCCCN1CCOCC1	·	·	i	87.7*	-0.394
O=C(Nc1ccccc1)N1CCCC1c1cccs1 (centres undefined)	·	·	·	·	-0.307
O=S(=O)(Cc1ccccc1)N1CCN(C/C=C/c2ccccc2)CC1	106.0	100.8	i	70.7*	1.09
CCOc1ccc2nc(NC(=O)c3cccc(-c4cc5ccccc5oc4=O)c3)sc2c1	6.0	8.6	i	-1.0	0.453
CC(C)(C)c1cc(OC(=O)c2ccccc2F)ccc1O	·	·	i	0.7	-2.36
Cc1cc(NC(=O)CSc2nnc(C3COc4ccccc4O3)o2)no1 (centres undefined)	89.4	94.4	+	-6.6	-0.0363
Cc1ccc(NC(=O)COC(=O)CCNS(=O)(=O)c2ccc(C)c(C)c2)cc1	99.6	92.2	i	-10.0	-0.0257
CCOC(=O)C1CCN(Cc2ccc(O)c(OC)c2)CC1	91.6	85.7	i	84.5*	-0.312
O=C(c1ccccc1Oc1ccc(C(F)(F)F)cc1[N+](=O)[O-])N1CCOCC1	98.5	95.5	i	-0.5	0.249
Cc1ccc2c(c1)cc(CN(Cc1cccnc1)C(=O)c1ccccc1)c1nnnn12	·	·	i	47.5	0.472
O=C(NCCC(c1ccccc1)c1ccccc1)c1cnc2sccn2c1=O	·	·	i	-3.9	1.45
Cc1ccc(N2CCCCn3c2nc2c3c(=O)n(CC(=O)O)c(=O)n2C)cc1	100.0	100.5	i	-9.2	-0.301
CCOc1ccc(NC(=O)CN2CC(c3ccccc3)CC2=O)cc1 (centres undefined)	94.8	112.8	·	-6.2	0.427
O=C(CN1CCN(C2CCCCC2)CC1)Nc1ccccc1-c1ccccc1	73.4	71.4	i	58.7*	0.161
